Experimental data as given in ChEMBL document CHEMBL3259653, “Potent and selective inhibitors of human reticulocyte 12/15-lipoxygenase as anti-stroke therapies” (J Med Chem, 2014).
One block for each compound: values may come before it. Activity calls are given as the source filed them. No cut-off for these calls is given here.

Columns and labels:
[1] = molecular target: T1, Polyunsaturated fatty acid lipoxygenase ALOX15 (Mus musculus) (UniProt P39654); test: Inhibition of 12/15-lipoxygenase in mouse HT22 cells assessed as protection against glutamate-induced cell death at 5 uM after 24 hrs by LDH release assay; format: cell-based; details: HT-22
T1 sequence (whole entry): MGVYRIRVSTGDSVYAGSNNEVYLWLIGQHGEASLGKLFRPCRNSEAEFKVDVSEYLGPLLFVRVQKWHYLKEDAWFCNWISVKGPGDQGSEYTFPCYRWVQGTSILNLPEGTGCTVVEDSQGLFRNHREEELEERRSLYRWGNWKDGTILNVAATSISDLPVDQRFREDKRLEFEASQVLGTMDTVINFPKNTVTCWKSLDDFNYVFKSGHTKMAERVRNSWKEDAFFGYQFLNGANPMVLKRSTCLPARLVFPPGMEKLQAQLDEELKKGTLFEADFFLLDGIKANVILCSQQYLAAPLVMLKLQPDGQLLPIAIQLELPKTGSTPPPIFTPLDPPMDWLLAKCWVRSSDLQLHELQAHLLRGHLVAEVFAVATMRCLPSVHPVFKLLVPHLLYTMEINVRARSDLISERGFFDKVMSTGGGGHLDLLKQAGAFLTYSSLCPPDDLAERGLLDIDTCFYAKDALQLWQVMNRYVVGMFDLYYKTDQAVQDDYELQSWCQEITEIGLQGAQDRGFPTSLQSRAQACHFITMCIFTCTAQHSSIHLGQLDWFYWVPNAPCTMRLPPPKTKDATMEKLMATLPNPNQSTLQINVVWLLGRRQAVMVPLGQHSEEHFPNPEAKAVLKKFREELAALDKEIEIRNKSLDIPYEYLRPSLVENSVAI
Method in brief: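 HT22 mouse hippocampal cells were grown in DMEM with 10% FBS and penicillin/streptomycin, seeded at 1 × 10^4 cells/well and treated 18 h later at 50–70% confluence. Medium was exchanged for fresh medium with 5 mM glutamate plus compound or DMSO (≤0.1% final). Death was scored as percent LDH released to the medium versus the cell extract, background-subtracted.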

[2] = molecular target: T2, Prostaglandin G/H synthase 1 (Ovis aries) (UniProt P05979); test: Inhibition of ovine COX-1 using arachidonic acid as substrate assessed as consumption of oxygen at 5 uM preincubated for 5 mins followed by substrate addition by oxygen electrode-based assay relative to control
T2 sequence (whole entry): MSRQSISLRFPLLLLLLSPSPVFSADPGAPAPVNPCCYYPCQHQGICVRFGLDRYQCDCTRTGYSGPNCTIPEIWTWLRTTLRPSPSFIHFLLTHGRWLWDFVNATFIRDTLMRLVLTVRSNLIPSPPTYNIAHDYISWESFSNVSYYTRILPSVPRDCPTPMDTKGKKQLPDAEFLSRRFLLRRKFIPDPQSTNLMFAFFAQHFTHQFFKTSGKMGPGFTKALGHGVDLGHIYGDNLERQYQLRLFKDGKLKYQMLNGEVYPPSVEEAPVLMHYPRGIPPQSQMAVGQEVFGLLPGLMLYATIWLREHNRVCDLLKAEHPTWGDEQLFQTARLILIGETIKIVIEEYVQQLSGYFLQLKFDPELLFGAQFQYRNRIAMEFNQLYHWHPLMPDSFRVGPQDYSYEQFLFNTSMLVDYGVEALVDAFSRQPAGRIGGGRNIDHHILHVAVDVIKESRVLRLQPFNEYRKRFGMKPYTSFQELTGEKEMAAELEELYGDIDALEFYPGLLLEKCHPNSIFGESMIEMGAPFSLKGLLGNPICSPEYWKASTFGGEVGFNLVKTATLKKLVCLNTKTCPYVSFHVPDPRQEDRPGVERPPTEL
Method in brief: (§1)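 COX-1 or COX-2 (2–5 μg) in 0.1 M Tris-HCl pH 8.0 with 5 mM EDTA, 2 mM phenol and 1 μM hematin at 37 °C. Inhibitor was preincubated 5 min, then 100 μM arachidonic acid was added. Oxygen consumption was read on an oxygen electrode, and percent inhibition was calculated against a DMSO control, with indomethacin as positive control.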

[3] = molecular target: T3, Prostaglandin G/H synthase 2 (Homo sapiens) (UniProt P35354); test: Inhibition of human COX-2 using arachidonic acid as substrate assessed as consumption of oxygen at 5 uM preincubated for 5 mins followed by substrate addition by oxygen electrode-based assay relative to control; method in brief: as §1
T3 sequence (whole entry): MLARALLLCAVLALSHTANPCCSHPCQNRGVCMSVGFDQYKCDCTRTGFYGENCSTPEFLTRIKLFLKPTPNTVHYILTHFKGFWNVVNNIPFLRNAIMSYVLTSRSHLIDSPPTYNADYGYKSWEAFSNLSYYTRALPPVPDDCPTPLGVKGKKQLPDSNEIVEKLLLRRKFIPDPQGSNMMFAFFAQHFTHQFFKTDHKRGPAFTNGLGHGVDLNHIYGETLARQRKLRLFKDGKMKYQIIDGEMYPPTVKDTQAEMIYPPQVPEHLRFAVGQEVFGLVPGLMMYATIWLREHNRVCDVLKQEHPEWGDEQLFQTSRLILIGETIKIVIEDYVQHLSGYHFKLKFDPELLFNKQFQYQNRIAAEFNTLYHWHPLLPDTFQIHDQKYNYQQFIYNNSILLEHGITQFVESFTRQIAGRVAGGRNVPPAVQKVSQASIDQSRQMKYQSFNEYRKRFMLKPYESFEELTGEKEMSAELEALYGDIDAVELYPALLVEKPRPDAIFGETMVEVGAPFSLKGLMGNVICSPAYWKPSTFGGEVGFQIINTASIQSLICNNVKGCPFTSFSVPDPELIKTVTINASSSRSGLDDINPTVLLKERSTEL

[4] = molecular target: T4, Polyunsaturated fatty acid lipoxygenase ALOX15 (Homo sapiens, UniProt P16050); test: Inhibition of recombinant N-terminal His6-tagged human reticulocyte 12/15-lipoxygenase using arachidonic acid as substrate by UV-vis spectrometric analysis
T4 sequence (P16050 whole entry): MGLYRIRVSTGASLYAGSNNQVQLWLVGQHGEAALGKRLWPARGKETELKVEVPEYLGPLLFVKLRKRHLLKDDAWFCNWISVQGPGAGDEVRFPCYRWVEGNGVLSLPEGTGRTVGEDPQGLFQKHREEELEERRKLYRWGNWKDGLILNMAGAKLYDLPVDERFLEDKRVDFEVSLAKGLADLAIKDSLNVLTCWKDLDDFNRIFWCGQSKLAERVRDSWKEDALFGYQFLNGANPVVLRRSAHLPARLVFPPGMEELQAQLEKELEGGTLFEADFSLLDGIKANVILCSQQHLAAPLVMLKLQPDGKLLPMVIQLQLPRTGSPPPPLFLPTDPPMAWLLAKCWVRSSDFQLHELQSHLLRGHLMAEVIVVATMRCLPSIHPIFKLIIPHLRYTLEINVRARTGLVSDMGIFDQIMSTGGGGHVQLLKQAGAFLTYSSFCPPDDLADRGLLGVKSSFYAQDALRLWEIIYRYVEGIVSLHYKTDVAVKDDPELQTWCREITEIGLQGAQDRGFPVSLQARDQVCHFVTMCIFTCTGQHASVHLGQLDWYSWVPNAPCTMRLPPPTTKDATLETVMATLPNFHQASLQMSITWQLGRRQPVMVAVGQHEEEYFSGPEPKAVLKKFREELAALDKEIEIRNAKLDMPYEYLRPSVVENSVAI

[5] = molecular target: T5, Polyunsaturated fatty acid lipoxygenase ALOX15 (Homo sapiens) (UniProt P16050); test: Inhibition of recombinant N-terminal His6-tagged human reticulocyte 12/15-lipoxygenase using arachidonic acid as substrate at 25 uM by UV-vis spectrometric analysis relative to control
T5 sequence (whole entry): T4 sequence (P16050 whole entry)
Method in brief: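 His6-tagged human 12/15-LOX, Ni-NTA purified, at 40 nM in 25 mM HEPES pH 7.5 with 0.01% Triton X-100 and 10 μM arachidonic acid, in a stirred cuvette at 22 °C. Diene formation was followed at 234 nm, and percent inhibition at 25 μM inhibitor was calculated against the DMSO control rate.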

[6] = molecular target: T6, Polyunsaturated fatty acid 5-lipoxygenase (Homo sapiens, UniProt P09917); test: Inhibition of human 5-lipoxygenase using arachidonic acid as substrate by UV-vis spectrometric analysis
T6 sequence (P09917 whole entry): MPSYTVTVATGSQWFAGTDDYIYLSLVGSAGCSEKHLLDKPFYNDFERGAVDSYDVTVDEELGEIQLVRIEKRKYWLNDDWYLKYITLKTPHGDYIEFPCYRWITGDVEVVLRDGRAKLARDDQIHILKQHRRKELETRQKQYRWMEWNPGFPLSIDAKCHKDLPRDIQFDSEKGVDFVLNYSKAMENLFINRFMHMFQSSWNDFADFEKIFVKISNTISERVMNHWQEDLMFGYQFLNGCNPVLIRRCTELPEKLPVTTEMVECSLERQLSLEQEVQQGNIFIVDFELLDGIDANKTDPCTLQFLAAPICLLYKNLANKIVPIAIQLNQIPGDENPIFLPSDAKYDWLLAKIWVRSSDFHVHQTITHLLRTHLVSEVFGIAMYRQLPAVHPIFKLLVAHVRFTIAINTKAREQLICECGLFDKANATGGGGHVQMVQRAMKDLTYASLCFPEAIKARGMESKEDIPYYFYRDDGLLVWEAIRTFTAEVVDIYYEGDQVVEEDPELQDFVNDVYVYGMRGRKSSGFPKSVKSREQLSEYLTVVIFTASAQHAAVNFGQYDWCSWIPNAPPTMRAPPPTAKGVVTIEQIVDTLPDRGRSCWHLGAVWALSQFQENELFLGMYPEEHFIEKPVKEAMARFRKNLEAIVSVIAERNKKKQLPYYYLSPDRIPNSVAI

[7] = molecular target: T7, Polyunsaturated fatty acid lipoxygenase ALOX15B (Homo sapiens, UniProt O15296); test: Inhibition of N-terminal His6-tagged human epithelial 15-lipoxygenase-2 using arachidonic acid as substrate by UV-vis spectrometric analysis
T7 sequence (O15296 whole entry): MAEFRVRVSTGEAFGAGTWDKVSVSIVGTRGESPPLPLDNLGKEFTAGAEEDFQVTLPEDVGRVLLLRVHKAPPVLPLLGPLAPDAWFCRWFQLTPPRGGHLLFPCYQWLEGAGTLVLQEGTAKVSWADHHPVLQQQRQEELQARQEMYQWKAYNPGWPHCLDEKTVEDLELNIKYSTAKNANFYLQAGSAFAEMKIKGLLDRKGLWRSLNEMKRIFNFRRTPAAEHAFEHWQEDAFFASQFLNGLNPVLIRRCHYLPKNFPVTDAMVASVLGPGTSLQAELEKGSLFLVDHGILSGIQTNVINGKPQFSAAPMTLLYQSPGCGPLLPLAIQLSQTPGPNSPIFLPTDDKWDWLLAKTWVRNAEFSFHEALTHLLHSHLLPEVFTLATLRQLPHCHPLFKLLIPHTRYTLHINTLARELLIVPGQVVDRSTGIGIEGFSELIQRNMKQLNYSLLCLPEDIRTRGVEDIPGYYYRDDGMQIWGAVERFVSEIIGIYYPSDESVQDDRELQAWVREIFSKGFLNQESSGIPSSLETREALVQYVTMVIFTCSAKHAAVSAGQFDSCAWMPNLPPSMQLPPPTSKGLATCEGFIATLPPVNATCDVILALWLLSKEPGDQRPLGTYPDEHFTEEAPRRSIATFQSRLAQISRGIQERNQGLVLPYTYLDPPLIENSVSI

Compound: CNc1oc(-c2ccc(-c3ccccc3)cc2)nc1C#N
inhibition [1]: Active

inhibition [2]: < 10% | inhibition [3]: < 10%
Compound: CNc1oc(-c2cccc(Cl)c2Cl)nc1C#N

IC50 [4]: > 40 µM
Compound: CNc1nc(-c2cccc3ccccc23)ccc1C#N

IC50 [4]: > 40 µM
Compound: CNc1oc(-c2cccc3ccccc23)nc1C(=O)OC

Imax [5]: < 50%
Compound: CNc1oc(-c2ccc3ccccc3c2)nc1C#N

inhibition [2]: < 10% | inhibition [3]: < 10%
Compound: CNc1oc(-c2ccc(Cl)c(Cl)c2)nc1C#N

inhibition [2]: < 10% | IC50 [6]: > 50 µM | inhibition [3]: < 10% | IC50 [7]: > 50 µM
Compound: CNc1sc(-c2cccc3ccccc23)nc1C#N

IC50 [4]: > 40 µM
Compound: CC(C)Nc1oc(-c2cccc3ccccc23)nc1C#N

IC50 [4]: > 30 µM | Imax [5]: < 50%
Compound: N#Cc1nc(-c2cccc3ccccc23)oc1NCc1ccccc1

IC50 [4]: > 25 µM
Compound: N#Cc1nc(-c2cccc3ccccc23)oc1NC1COC1

Imax [5]: < 50%
Compound: CNc1sc(-c2cccc3ccccc23)nc1C(=O)OC

IC50 [4]: > 40 µM
Compound: N#Cc1nc(-c2cccc3ccccc23)oc1NC1CNC1
inhibition [1]: Active

Compound: CNc1nc(C#N)c(-c2cccc3ccccc23)o1
IC50 [4]: > 40 µM | inhibition [1]: inactive

IC50 [4]: > 40 µM
Compound: CNc1nnc(-c2cccc3ccccc23)s1

IC50 [4]: > 30 µM | Imax [5]: < 50%
Compound: N#Cc1nc(-c2cccc3ccccc23)oc1Nc1ccccc1

Imax [5]: < 50%
Compound: CNc1oc(-c2cccc3cnccc23)nc1C#N

IC50 [4]: > 50 µM
Compound: CNc1oc(C2CCCC2)nc1C#N
